Assay results: ChEMBL document CHEMBL3046821, “Phospholipase A2 inhibitors synthesized by two entomopathogenic bacteria, Xenorhabdus nematophila and Photorhabdus temperata subsp. temperata” (Appl Environ Microbiol, 2012)
Converted amounts (≈) assume the structure as drawn. The source made the active and inactive calls. No cut-off for these calls is given here. Residues, ends and D or L forms follow the SMILES beside them.

Experiments:
Plutella xylostella [1] = assay: Potentiation of 1000 ppm Bacillus thuringiensis-induced pathogenicity against Plutella xylostella (diamondback moth) fourth-instar larvae at 10000 ppm measured 48 hr post compound treatment; type: functional, organism-based
Method in brief: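 P. xylostella larvae fed Chinese cabbage pieces (1 cm2) dipped 5 min in test solutions together with commercial B. thuringiensis subsp. kurstaki, briefly dried in dark. Mortality at 48 h, with dead meaning no coordinated movement on probing; 10 larvae per replicate, three replicates; arcsine-square-root transformed, LSD test.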

Spodoptera exigua [2] = assay: Inhibition of immune responses in Spodoptera exigua fifth-instar larvae assessed as inhibition of hemocytic nodulation in response to Escherichia coli challenge by stereomicroscopy; type: functional, organism-based; settings: read-out: I50
Method in brief: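 Fifth-instar S. exigua injected with E. coli (3.2 × 10^4 cells) mixed with compound in 10 μl; after 8 h at 25°C melanized nodules counted under stereomicroscope at ×50. Three replicates; I50 derived.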

Spodoptera exigua [3] = assay: (§1) Inhibition of PLA2 in hemocytes of Spodoptera exigua fifth-instar larvae using pyrene-labeled phospholipid substrate by spectrofluorometry; type: cell-based
Method in brief: (§2)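 PLA2 from fifth-instar S. exigua hemocytes: hemolymph spun 500 × g 10 min, hemocytes sonicated in PBS, 12,500 × g 10 min 4°C supernatant. Enzyme (10 μg) preincubated with 10 μl sample, 25°C, 10 min; pyrene-labeled phosphatidylcholine substrate added with BSA and CaCl2 in PBS pH 7.4; residual activity by fluorescence, ex 348/em 390 nm. Triplicate independent samplings; I50 derived.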

[4] = as §1; type: cell-based; settings: read-out: I50; method in brief: as §2
Plutella xylostella [5] = assay: Insecticidal activity against Plutella xylostella (diamondback moth) fourth-instar larvae fed on cabbage leaves soaked in compound solutions measured 48 hr post compound treatment by leaf-dipping method; type: functional
Method in brief: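 Leaf-dip feeding assay: Chinese cabbage pieces (1 cm2) soaked 5 min in test solutions at predetermined concentrations, briefly dried in the dark, then fed to P. xylostella larvae (field-origin colony reared on cabbage at 25 ± 1°C, 16:8 h light:dark). Three replicates of 10 larvae per dose. Mortality scored at 48 h; dead = no coordinated movement when prodded. Dose-mortality curves give LC50.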

[6] = test system: Phenoloxidase (Spodoptera exigua); assay: Inhibition of phenoloxidase activity in hemolymph of Spodoptera exigua fifth-instar larvae using DOPA substrate

SMILES	Activity (Plutella xylostella [1])	IC50 (Spodoptera exigua [2]) [µM]	inhibition (Spodoptera exigua [3])	IC50 [4] [µM]	LC50 (Plutella xylostella [5]) [µg/mL]	inhibition [6]
O=C1N[C@@H](Cc2ccc(O)cc2)C(=O)N2CCC[C@@H]12	Active	37.7	Dose-dependent effect	47.8	5950 (≈ 22.9 mM)	
CC(=O)N[C@@H](Cc1ccccc1)C(=O)NCC(=O)N[C@H](C(=O)O)C(C)C (Ac-Phe-Gly-Val-OH)	Active	423	Dose-dependent effect	428	8350 (≈ 23 mM)	Dose-dependent effect
O=C(O)[C@H](Cc1ccc(O)cc1)NC(=O)[C@@H]1CCCN1 (H-Pro-Tyr-OH)	Active	473	Dose-dependent effect	522	7690 (≈ 27.6 mM)	Dose-dependent effect
CC(=O)/C=C/c1ccccc1 [BUTENONE]	Active		Dose-dependent effect			
O=C(O)CCc1ccc(O)cc1 [HYDROXYPHENYL PROPIONIC ACID]	Active	58.7	Dose-dependent effect	49.5	6640 (≈ 40 mM)	Dose-dependent effect
c1ccc2[nH]ccc2c1 [INDOLE]	Active	52.9	Dose-dependent effect	64.9	6270 (≈ 53.6 mM)	
O=C1Cc2ccccc2N1 [OXINDOLE]	Active	32.3	Dose-dependent effect	46.2	4830 (≈ 36.3 mM)	Dose-dependent effect
